The target in experiment [1] is alligator estrogen receptor alpha (aERα) (Alligator mississippiensis, UniProt Q765N7). Description: Cell-free competitive binding assay with baculovirus-expressed recombinant aERα. Set-up: species or system American alligator (Alligator mississippiensis). The conditions noted are these: IC50 of 17β-estradiol / IC50 of compound × 100.
In experiment [2] the test system is aERα. Description: CV1 transactivation assay with exogenous aERα. In kind it is cell-based, American alligator (Alligator mississippiensis). Conditions: CV1 cells.
Experiment [3] relates to endogenous hERα and hERβ. Description: T47D-KBluc transactivation assay. In kind it is cell-based, human. Conditions: T47D-KBluc cells. An outline of the steps: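 Stably transfected T47D reporter line (endogenous ERα/ERβ, 3×-ERE-TATA-Luc) was plated at 10,000 cells/well and dosed after overnight culture for 24 h. […] After PBS rinse and lysis, luciferase RLU was read with D-luciferin and converted to log fold induction. One-way ANOVA was applied. There were two independent experiments, four wells per treatment.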

Experiment [4] has as its target aERα. The conditions noted are these: read-out: Dissociation constant (Kd) of aERα for E2; recombinant aERα; cited from earlier work.

Each structure is given as a SMILES string.

One may read the Kd as the constant that tells how readily two partners part at equilibrium.

For the molecule `C[C@]12CC[C@@H]3c4ccc(O)cc4CC[C@H]3[C@@H]1CC[C@@H]2O` [17β-Estradiol, reference compound], the “RBA, Alligator” value in experiment [1] is on record as 100. Moreover, the “Transcription of estrogen responsive gene with aERα” value in experiment [2] is “induced transcription”. For the same molecule, the “Transcriptional activation of estrogen-dependent reporter” value in experiment [3] was “dose dependent transactivation”. Moreover, the Kd in experiment [4] is 0.44 ± 0.039 nM.

Source of the values: publication PMC2944037 (Environmental toxicology and chemistry / SETAC, 2010).
